The target in assay [1] is T1, Muscarinic acetylcholine receptor M2 (Homo sapiens, UniProt P08172).
T1 sequence (P08172 whole entry): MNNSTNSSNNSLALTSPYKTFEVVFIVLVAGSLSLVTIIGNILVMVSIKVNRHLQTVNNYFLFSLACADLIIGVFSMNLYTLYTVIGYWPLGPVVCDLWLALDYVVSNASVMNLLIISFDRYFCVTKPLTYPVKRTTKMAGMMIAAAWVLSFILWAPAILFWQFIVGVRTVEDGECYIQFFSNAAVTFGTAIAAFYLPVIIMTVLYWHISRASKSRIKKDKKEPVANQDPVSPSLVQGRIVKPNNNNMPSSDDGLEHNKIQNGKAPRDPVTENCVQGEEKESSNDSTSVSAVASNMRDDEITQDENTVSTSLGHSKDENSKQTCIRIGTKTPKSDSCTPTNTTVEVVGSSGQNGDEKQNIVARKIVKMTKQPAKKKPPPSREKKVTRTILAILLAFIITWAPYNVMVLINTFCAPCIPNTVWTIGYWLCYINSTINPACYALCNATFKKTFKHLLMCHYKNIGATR
Kind of assay: Displacement of 4-(2-((1E,3E)-5-((E)-3,3-Dimethyl-1-(6-oxo-6-((2-(3-(1-(4-(1-(2-oxo-2-(11-oxo-10,11-dihydro-5H-dibenzo[b,e][1,4]diazepin-5-yl)ethyl)piperidin-4-yl)butyl)-1H-imidazol-4-yl)propanamido)ethyl)-amino)hexyl)-5-sulfoindolin-2-ylidene)penta-1,3-dien-1-yl)-3,3-dimethyl-3H-indol-1-ium-1-yl)butane-1-sulfonateHydrotrifluoroacetate fluorescent tracer from human muscarinic M2 receptor expressed in […] cells measured after 60 mins by Hoechst H33342 dye based confocal plate reader assay. The format is cell-based.

For assay [2], the target named is T1, Muscarinic acetylcholine receptor M2. In words: Displacement of 4-(2-((1E,3E)-5-((E)-1-(6-((3,5-Bis((2-(3-(1-(4-(1-(2-oxo-2-(11-oxo-10,11-dihydro-5H-dibenzo[b,e][1,4]diazepin-5-yl)ethyl)piperidin-4-yl)butyl)-1H-imidazol-4-yl)propanamido)ethyl)carbamoyl)benzyl)amino)-6-oxohexyl)-3,3-dimethyl-5-sulfoindolin-2-ylidene)penta-1,3-dien-1-yl)-3,3-dimethyl-3H-indol-1-ium-1-yl)butane-1-sulfonate Tris(hydrotrifluoroacetate) fluorescent tracer from human muscarinic M2 receptor expressed in […] cells measured after 60 mins by Hoechst H33342 dye based confocal plate reader assay. The format is cell-based.

For assay [3] the target is unchanged. In words: Displacement of 4-(2-((1E,3E)-5-((E)-3,3-Dimethyl-1-(6-oxo-6-((2-(4-(4-(1-(2-oxo-2-(11-oxo-10,11-dihydro-5H-dibenzo[b,e][1,4]diazepin-5-yl)ethyl)piperidin-4-yl)butyl)piperazin-1-yl)ethyl)amino)hexyl)-5-sulfoindolin-2-ylidene)penta-1,3-dien-1-yl)-3,3-dimethyl-3H-indol-1-ium-1-yl)butane-1-sulfonate Bis(hydrotrifluoroacetate) fluorescent tracer from human muscarinic M2 receptor expressed in […] cells measured after 60 mins by Hoechst H33342 dye based confocal plate reader assay. The format is cell-based.

Assay [4] shares this target. In words: Displacement of 4-(2-((1E,3E)-5-((E)-3,3-Dimethyl-1-(6-oxo-6-((2-(3-(1-(4-(1-(2-oxo-2-(11-oxo-10,11-dihydro-5H-dibenzo[b,e][1,4]diazepin-5-yl)ethyl)piperidin-4-yl)butyl)-1H-imidazol-4-yl)propanamido)ethyl)-amino)hexyl)-5-sulfoindolin-2-ylidene)penta-1,3-dien-1-yl)-3,3-dimethyl-3H-indol-1-ium-1-yl)butane-1-sulfonateHydrotrifluoroacetate fluorescent tracer from human muscarinic M2 receptor expressed in CHO-K9 cells by competition binding assay. The conditions noted are these: read-out: pA2 (converted). The format is cell-based. Summed up:
(§1)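 High-content imaging competition binding at intact CHO-hM2R cells against fluorescent tracer at 10 nM. Separately, flow cytometry competition with the fluorescent tracer at 1 nM at live cells. Four-parameter logistic fits; mean ± SEM of at least two experiments in duplicate.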

The target is the same in assay [5]. Kind of assay: Displacement of 4-(2-((1E,3E)-5-((E)-1-(6-((3,5-Bis((2-(3-(1-(4-(1-(2-oxo-2-(11-oxo-10,11-dihydro-5H-dibenzo[b,e][1,4]diazepin-5-yl)ethyl)piperidin-4-yl)butyl)-1H-imidazol-4-yl)propanamido)ethyl)carbamoyl)benzyl)amino)-6-oxohexyl)-3,3-dimethyl-5-sulfoindolin-2-ylidene)penta-1,3-dien-1-yl)-3,3-dimethyl-3H-indol-1-ium-1-yl)butane-1-sulfonate Tris(hydrotrifluoroacetate) fluorescent tracer from human muscarinic M2 receptor expressed in CHO-K9 cells by competition binding assay. The format is cell-based. The conditions noted are these: read-out: pA2 (converted). Summed up:
as §1

The target is the same in assay [6]. Kind of assay: Displacement of 4-(2-((1E,3E)-5-((E)-3,3-Dimethyl-1-(6-oxo-6-((2-(4-(4-(1-(2-oxo-2-(11-oxo-10,11-dihydro-5H-dibenzo[b,e][1,4]diazepin-5-yl)ethyl)piperidin-4-yl)butyl)piperazin-1-yl)ethyl)amino)hexyl)-5-sulfoindolin-2-ylidene)penta-1,3-dien-1-yl)-3,3-dimethyl-3H-indol-1-ium-1-yl)butane-1-sulfonate Bis(hydrotrifluoroacetate) fluorescent tracer from human muscarinic M2 receptor expressed in CHO-K9 cells by FACSCalibur flow cytometry. The format is cell-based.

For assay [7] the target is unchanged. Kind of assay: Displacement of 4-(2-((1E,3E)-5-((E)-3,3-Dimethyl-1-(6-oxo-6-((2-(4-(4-(1-(2-oxo-2-(11-oxo-10,11-dihydro-5H-dibenzo[b,e][1,4]diazepin-5-yl)ethyl)piperidin-4-yl)butyl)piperazin-1-yl)ethyl)amino)hexyl)-5-sulfoindolin-2-ylidene)penta-1,3-dien-1-yl)-3,3-dimethyl-3H-indol-1-ium-1-yl)butane-1-sulfonate Bis(hydrotrifluoroacetate) fluorescent tracer from human muscarinic M2 receptor expressed in CHO-K9 cells by competition binding assay. As to conditions: read-out: pA2 (converted). The format is cell-based. The method in brief:
as §1

Assay [8] deals with T2, Muscarinic acetylcholine receptor M2 (Homo sapiens) (UniProt P08172).
T2 sequence (whole entry): T1 sequence (P08172 whole entry)
In words: Displacement of [3h]-NMS from human muscarinic M2 receptor expressed in CHO cells by radioligand binding assay. The format is cell-based.

Assay [9] deals with T3, Muscarinic acetylcholine receptor M1 (Homo sapiens) (UniProt P11229).
T3 sequence (whole entry): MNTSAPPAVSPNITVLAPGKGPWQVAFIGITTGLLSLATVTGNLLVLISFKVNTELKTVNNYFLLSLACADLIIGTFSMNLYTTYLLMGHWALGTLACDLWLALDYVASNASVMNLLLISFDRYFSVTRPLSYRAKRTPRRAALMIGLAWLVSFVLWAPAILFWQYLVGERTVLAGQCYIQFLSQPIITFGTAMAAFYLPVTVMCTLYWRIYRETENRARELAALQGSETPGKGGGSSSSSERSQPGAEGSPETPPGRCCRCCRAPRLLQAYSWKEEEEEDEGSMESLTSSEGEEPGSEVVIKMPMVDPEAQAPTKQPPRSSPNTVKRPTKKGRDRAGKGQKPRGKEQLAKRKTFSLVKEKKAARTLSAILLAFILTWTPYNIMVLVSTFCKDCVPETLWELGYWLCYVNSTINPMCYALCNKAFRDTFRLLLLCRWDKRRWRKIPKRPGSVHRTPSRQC
Kind of assay: Displacement of [3H]-NMS from human muscarinic M1 receptor expressed in CHO cells by scintillation counting method. The format is cell-based. On the technique in general: Displacement assays read how much labelled ligand stays bound in the presence of the test substance.

For assay [10], the target named is T4, Muscarinic acetylcholine receptor M1 (Homo sapiens, UniProt P11229).
T4 sequence (P11229 whole entry): T3 sequence (whole entry)
In words: Displacement of [3H]-QNB from truncated EGFP-fused human muscarinic M1 receptor expressed in HEK293 cells by […]. The format is cell-based.

The target in assay [11] is Muscarinic acetylcholine receptor M2 (Homo sapiens) (UniProt P08172). In words: Displacement of [3H]-UR-SK259 human muscarinic M2 receptor.

From ChEMBL document CHEMBL4602702, “Red-Emitting Dibenzodiazepinone Derivatives as Fluorescent Dualsteric Probes for the Muscarinic Acetylcholine M2 Receptor” (J Med Chem, 2020) come the findings set out here.

Regarding `CCC(=O)NCc1cc(C(=O)NCCNC(=O)CCc2cn(CCCCC3CCN(CC(=O)N4c5ccccc5NC(=O)c5ccccc54)CC3)cn2)cc(C(=O)NCCNC(=O)CCc2cn(CCCCC3CCN(CC(=O)N4c5ccccc5NC(=O)c5ccccc54)CC3)cn2)c1`, the Ki in assay [1] is 0.355 nM; in assay [2], 0.525 nM.
Take `C[N+](C)(CCCCCC[N+](C)(C)CCCN1C(=O)c2ccccc2C1=O)CCCN1C(=O)c2ccccc2C1=O`: the Ki in [3] is 1410 nM; in assay [1], 646 nM; in [2] it was 851 nM; in assay [6], 407 nM. For the same molecule, the Kb in assay [4] was 457 nM; in assay [5] it was 200 nM; in [7], 148 nM.
For the molecule `Cc1scc2c1N(C(=O)CN1CCN(CCCCCCCCCCNC(=O)Cc3ccc4c(c3)C(C)(C)C3=C5C=C6C7=[N+](CCC6OC5CCN34)c3ccc(S(=O)(=O)[O-])cc3C7(C)C)CC1)c1ccccc1NC2=O` (stereo unspecified), the values for the pK in assay [8] and in assay [9] were 10.3 and 10.5, respectively.
`O=C(CCC1=[N+]2C(=Cc3ccc(-c4cccs4)n3[B-]2(F)F)C=C1)NCCOCCOCCOCCOCCOCCOCCCN1CCN(CC(=O)N2c3ccccc3C(=O)Nc3cccnc32)CC1`: in assay [10], the affinity, expressed as Ki, was 8.91 nM.
Regarding `O=C1CCCN1CC#CCN1CCCC1` [OXOTREMORINE], the Ki in [3] is 851 nM; in assay [1], 1020 nM; in [2], 1780 nM.
Consider `CCC(=O)NCc1cc(C(=O)NCCN2CCC(N3CCC(n4c(=O)[nH]c5ccccc54)CC3)CC2)cc(C(=O)NCCN2CCN(CCCCC3CCN(CC(=O)N4c5ccccc5NC(=O)c5ccccc54)CC3)CC2)c1`, for which the Kd in assay [11] is 0.813 nM.

The term Ki denotes a dissociation constant, usually derived from enzyme kinetics or from competition with a known ligand. Lower therefore signals a stronger hold on the target. As usually defined, the Kd is the free concentration of one partner at which half of the binding sites on the other are occupied at equilibrium, for simple one-to-one binding. Low readings indicate a tighter complex, high ones a looser complex.
